Data taken from publication PMC12222516 (Scientific Reports, 2025).

Tests used:
[1] = MTT cytotoxicity assay; assay type: cell-based, human; details: human, normal human dermal fibroblast (HDF) cells
Summary of the method: (§1)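 Human dermal fibroblasts grown in DMEM with 10% FBS, penicillin 100 units/mL, streptomycin 100 µg/mL and amphotericin B 0.25 µg/mL. Seeded at 2 × 10³ cells/well and left to adhere overnight at 37 °C, 5% CO2. Exposed to varying doses for 24 h, with 0.5% DMSO as untreated control. MTT at 1 mg/mL for 4 h at 37 °C. Formazan dissolved in DMSO and read at 570 nm. Viability expressed as % of control.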

[2] = target: α-glucosidase from Saccharomyces cerevisiae (Saccharomyces cerevisiae, UniProt P53341); test: Enzyme kinetic study; assay type: biochemical
α-glucosidase from Saccharomyces cerevisiae, sequence (P53341 whole entry): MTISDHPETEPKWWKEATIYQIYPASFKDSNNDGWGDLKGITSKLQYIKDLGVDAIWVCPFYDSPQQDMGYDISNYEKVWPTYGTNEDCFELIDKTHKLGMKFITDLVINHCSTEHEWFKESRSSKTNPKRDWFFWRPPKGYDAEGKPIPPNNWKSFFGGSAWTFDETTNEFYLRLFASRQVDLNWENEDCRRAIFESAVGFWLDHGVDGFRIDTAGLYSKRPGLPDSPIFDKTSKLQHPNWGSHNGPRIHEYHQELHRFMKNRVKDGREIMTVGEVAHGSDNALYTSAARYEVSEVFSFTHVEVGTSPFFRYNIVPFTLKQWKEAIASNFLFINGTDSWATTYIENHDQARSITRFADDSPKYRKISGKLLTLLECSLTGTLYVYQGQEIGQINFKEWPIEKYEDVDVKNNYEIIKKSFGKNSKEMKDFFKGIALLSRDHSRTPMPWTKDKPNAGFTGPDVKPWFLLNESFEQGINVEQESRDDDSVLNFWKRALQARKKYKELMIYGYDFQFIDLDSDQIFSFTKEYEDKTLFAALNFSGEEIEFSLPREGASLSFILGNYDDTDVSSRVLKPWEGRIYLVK
Summary of the method: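 Yeast (S. cerevisiae) α-glucosidase, EC 3.2.1.20, kept at 0.02 U/mL. Run with and without test compound at several concentrations, across a range of p-NPG substrate concentrations. Inhibition type assigned from the Lineweaver–Burk plot. Ki taken from a secondary plot of slope against inhibitor concentration.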

[3] = system: normal human dermal fibroblast (HDF) cells; test: MTT cytotoxicity assay; assay type: cell-based; details: HDF cells, MTT
Summary of the method: as §1

Ki [2] [µM]	mode of inhibition ([2]; Lineweaver–Burk plots)	SMILES	CC50 at 24 h [1] [µM]	cytotoxic effect on normal cells at given IC50 value [3]
		C[C@H]1CN(C(=O)Nc2ccc(C(F)(F)F)cc2)CCN1c1ccnc(Nc2ccc(Cl)c(OCc3ccccc3)c2)n1 [Compound 22c, (S)-4-(2-((3-(benzyloxy)-4-chlorophenyl)amino)pyrimidin-4-yl)-3-methyl-N-(4-(trifluoromethyl)phenyl)piperazine-1-carboxamide]	> 200	
		C[C@H]1CN(C(=O)Nc2ccc(C(F)(F)F)cc2)CCN1c1ccnc(Nc2cccc([N+](=O)[O-])c2)n1 [Compound 17c, (S)-3-methyl-4-(2-((3-nitrophenyl)amino)pyrimidin-4-yl)-N-(4-(trifluoromethyl)phenyl)piperazine-1-carboxamide]	15.2	
0.74	competitive inhibitor	C[C@H]1CN(C(=O)Nc2ccc(C(F)(F)F)cc2)CCN1c1ccnc(Nc2ccc(Cl)c(O)c2)n1 [Compound 21c, (S)-4-(2-((4-chloro-3-hydroxyphenyl)amino)pyrimidin-4-yl)-3-methyl-N-(4-(trifluoromethyl)phenyl)piperazine-1-carboxamide]	23.1	no cytotoxic effect
		C[C@H]1CN(C(=O)Nc2ccc(C(F)(F)F)cc2)CCN1c1ccnc(Nc2ccc(Cl)cc2)n1 [Compound 7c, (S)-4-(2-((4-chlorophenyl)amino)pyrimidin-4-yl)-3-methyl-N-(4-(trifluoromethyl)phenyl)piperazine-1-carboxamide]	42.3	
